Rows were chosen to be rich in hits. Some 1.7% of all compounds tested hit in one or more screens of this group.
EBNA-1 inhibitor – blocks EBNA-1 binding to DNA | 0.34% of 300,000 active | inhibition, % at 14.8 µM | EBNA-1 DNA binding, fluorescence polarization; in the data active = inhibition above about 28%
ZTA DNA inh – counter-screen for EBNA-1 inhibitors: inhibitors of Epstein-Barr virus ZTA; P03206; ZTA-DNA binding, fluorescence polarization; inhibition, % at 11 µM; 0.15% of 320,000 active; AID 2234; in the data active = inhibition above about 33%
UBC13 inh – human UBC13 polyubiquitination inhibition; P61088; UBC13 polyubiquitin chain formation, TR-FRET; inhibition, % at 20 µM; 0.47% of 330,000 active; AID 485273; in the data active = inhibition above about 45%, passing the limit was not always enough; inconclusive = no clear call, values can overlap the other calls
Apaf1 inhib – inhibitors of human Apaf-1 apoptosome | O14727 | reconstituted apoptosome caspase-3 activity, DEVD-Rh110 fluorescence | inhibition, % at 20 µM | 0.71% of 330,000 active; active = inhibition of at least 40% at 20 µM;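 also: plate controls were DMSO wells for no effect and DEVD-CHO caspase inhibitor wells for full effect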
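System – cell-free apoptosome with Apaf-1, procaspase-3 and caspase-9 · Buffer or medium – pH 7.5 Hepes buffer with CHAPS, BSA, DTT · Also added – cytochrome c with DEVD-Rh110 · Times – 30 min compound preincubation, 50 min activation, room temperature · Technique – Rh110 fluorescence intensity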
PREPL inh – inhibitors of human prolyl oligopeptidase-like enzyme PREPL; Q4J6C6; recombinant PREPL, fluorescence polarization activity-based probe; inhibition, % at 5.96 µM; 0.68% of 320,000 active; AID 2751;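 also: 0% = enzyme with DMSO and 100% = wells lacking enzyme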
Target sequence (Q4J6C6 whole entry, looked up): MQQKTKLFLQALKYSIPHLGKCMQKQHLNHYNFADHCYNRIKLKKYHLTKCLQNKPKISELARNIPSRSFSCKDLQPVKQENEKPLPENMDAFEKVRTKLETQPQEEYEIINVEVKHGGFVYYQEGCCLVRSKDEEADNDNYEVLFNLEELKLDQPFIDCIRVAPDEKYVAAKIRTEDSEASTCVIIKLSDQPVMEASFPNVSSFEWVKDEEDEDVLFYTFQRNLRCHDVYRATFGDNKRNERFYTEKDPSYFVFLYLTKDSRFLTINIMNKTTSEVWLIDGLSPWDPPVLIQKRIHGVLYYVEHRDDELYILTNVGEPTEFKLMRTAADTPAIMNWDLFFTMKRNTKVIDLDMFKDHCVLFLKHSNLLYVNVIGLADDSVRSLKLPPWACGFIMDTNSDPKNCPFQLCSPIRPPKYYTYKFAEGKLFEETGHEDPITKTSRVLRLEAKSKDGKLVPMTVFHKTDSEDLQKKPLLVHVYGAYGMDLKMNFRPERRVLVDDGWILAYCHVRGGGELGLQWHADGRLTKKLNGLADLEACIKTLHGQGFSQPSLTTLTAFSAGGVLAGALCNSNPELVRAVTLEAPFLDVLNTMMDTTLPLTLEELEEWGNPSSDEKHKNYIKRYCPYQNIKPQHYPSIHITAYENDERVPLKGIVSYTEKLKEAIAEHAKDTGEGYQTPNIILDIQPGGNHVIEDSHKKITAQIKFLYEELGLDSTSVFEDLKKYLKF
PREPL confirm – confirmation of human PREPL enzyme inhibitors; inhibition, % at 5.96 µM; shares compounds with PREPL inh; 67% of 2,000 active; recombinant PREPL, fluorescence polarization activity probe;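 also: 0% = protein with DMSO and 100% = wells lacking protein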
* = called active by the depositor. Rule as the data show it, unless noted: active = inhibition above about 43%; inactive = the rest.

For Cc1cccc(OCC(=O)Nc2ccc(N3CCN(C(=O)c4ccco4)CC3)cc2)c1C the results were EBNA-1 inhibitor 4, ZTA DNA inh 11, UBC13 inh -4, Apaf1 inhib 19, PREPL inh 48* and PREPL confirm 47*.
C/C(=N\Nc1ccc([N+](=O)[O-])cc1)c1cccc(N)c1 was read as EBNA-1 inhibitor -3, ZTA DNA inh 1, UBC13 inh -67, Apaf1 inhib 2, PREPL inh 55* and PREPL confirm 46*.
For O=C(C[C@H]1C/C=C\CC[C@H](Cc2ccc(F)cc2)C(=O)OC[C@H]2CCCN2C1=O)N[C@@H](CO)Cc1ccccc1 the results were UBC13 inh 14, Apaf1 inhib 15, PREPL inh 61* and PREPL confirm 53*.
Screening N#C/C(=C\c1ccc(OC(=O)c2cccs2)cc1)c1nc2ccccc2[nH]1 returned EBNA-1 inhibitor 6, ZTA DNA inh -13, UBC13 inh -15, Apaf1 inhib 15, PREPL inh 55* and PREPL confirm 12.
Screening Cc1cc(N/N=C/c2ccccc2)nc(N2CCOCC2)n1 returned EBNA-1 inhibitor 9, ZTA DNA inh 1, UBC13 inh -1, Apaf1 inhib 1 and PREPL inh 10.
Screening CC1CCCC(C)N1CCCNC(=O)c1ccc2c(c1)NC(=O)c1ccccc1S2 (stereo not given) returned EBNA-1 inhibitor 9, ZTA DNA inh -8, UBC13 inh 41, Apaf1 inhib 13 and PREPL inh 9.
Screening CC(=O)Nc1ccc(OCC(O)CN2CCN(c3ccc(C)c(Cl)c3)CC2)cc1 (stereo not given) returned EBNA-1 inhibitor -1, ZTA DNA inh -7, UBC13 inh 1, Apaf1 inhib 2, PREPL inh 44* and PREPL confirm 39.
Screening Cc1ccc(Cn2nnc3c(=O)[nH]c(C4CCCN(C(=O)Nc5ccc(F)cc5F)C4)nc32)cc1 (stereo not given) returned EBNA-1 inhibitor 2, ZTA DNA inh -3, UBC13 inh 3, Apaf1 inhib -4 and PREPL inh -2.
For COc1cc(NC(=S)NC(=O)c2ccc(C(C)(C)C)cc2)ccc1NC(=O)c1cccs1 the results were EBNA-1 inhibitor -10, ZTA DNA inh 17, UBC13 inh -6, Apaf1 inhib 1 and PREPL inh -2.
For CCN1CCN(c2ccc(NC(=O)COc3ccccc3Cl)cc2)CC1 the results were EBNA-1 inhibitor 1, ZTA DNA inh 4, UBC13 inh 6, Apaf1 inhib 19, PREPL inh 47* and PREPL confirm 40.
For Cc1cc(C)n2nc(/C(C#N)=C/c3ccccn3)c(C#N)c2n1 the results were EBNA-1 inhibitor -8, ZTA DNA inh -16, UBC13 inh -2, Apaf1 inhib 3, PREPL inh 65* and PREPL confirm 16.
For COc1ccc(C2CC(=O)Oc3c(C(CCN4CCCCC4)c4ccc(N(C)C)cc4)c(OC)cc(OC)c32)cc1 (stereo not given) the results were EBNA-1 inhibitor -9, ZTA DNA inh -7, UBC13 inh 26, Apaf1 inhib 23, PREPL inh 47* and PREPL confirm 51*.
COc1ccc(-c2cnnc(N/N=C/c3ccc(O)c(O)c3)n2)cc1 was read as EBNA-1 inhibitor -6, ZTA DNA inh -3, UBC13 inh -16, Apaf1 inhib 1, PREPL inh 73* and PREPL confirm 37.
COc1cccc(NC(=O)NCCC2=CCCCC2)c1 was read as EBNA-1 inhibitor 8, ZTA DNA inh -2, UBC13 inh 10, Apaf1 inhib -1 and PREPL inh 5.
`NC(N)=N/N=C/c1ccccc1` gave EBNA-1 inhibitor 2, ZTA DNA inh 12, UBC13 inh 2, Apaf1 inhib -8 and PREPL inh 15.
For O=C(Oc1ccc(OC(=O)c2ccco2)c(S(=O)(=O)c2ccc(Br)cc2)c1)c1ccco1 the results were EBNA-1 inhibitor 4, ZTA DNA inh 3, UBC13 inh -11, Apaf1 inhib 7, PREPL inh 94* and PREPL confirm 93*.
Screening O=C(Nc1ccc2c(c1)CCC2)C1CCN(c2c3c(nc4ncnn24)CCC3)CC1 returned EBNA-1 inhibitor 6, ZTA DNA inh 6, UBC13 inh 7, Apaf1 inhib -3, PREPL inh 46* and PREPL confirm 43.
Screening Cc1cc(N2CCN(C)CC2)nc2ccc(NC(=O)CCC(=O)N3CCN(c4ccc([N+](=O)[O-])cc4)CC3)cc12 returned EBNA-1 inhibitor -10, ZTA DNA inh 7, UBC13 inh -15, Apaf1 inhib 9, PREPL inh 66* and PREPL confirm 60*.
Screening O=C(C1CCN(Cc2nc(Cc3cccc(F)c3)no2)CC1)N1CCOCC1 returned EBNA-1 inhibitor 6, ZTA DNA inh -13, UBC13 inh 4, Apaf1 inhib -7 and PREPL inh 7.
CC1CCCN(CCSc2ccc(Cl)cc2)C1 (stereo not given) was read as EBNA-1 inhibitor -1, ZTA DNA inh -3, UBC13 inh -8, Apaf1 inhib 13 and PREPL inh -2.
Cn1c(CO)cnc1SCC(=O)c1ccc(F)cc1 was read as EBNA-1 inhibitor 9, ZTA DNA inh 12, UBC13 inh -1, Apaf1 inhib -4 and PREPL inh 9.
For COc1ccc(CN2CCN(c3cc(C)nc4c5c(C)cc(C)nc5nn34)CC2)cc1F the results were EBNA-1 inhibitor 1, ZTA DNA inh -18, UBC13 inh 15, Apaf1 inhib 18, PREPL inh 46* and PREPL confirm 34.
Cc1c(N)cccc1N was read as ZTA DNA inh 9, UBC13 inh -3, Apaf1 inhib 2, PREPL inh 50* and PREPL confirm 15.
`CCC(C)[C@H](NC(=O)C1CCN(C(=O)[C@H](Cc2ccccc2)NS(=O)(=O)c2ccc(C)cc2)CC1)C(=O)O` (stereo not given in full) gave EBNA-1 inhibitor 0, ZTA DNA inh 0, UBC13 inh -5, Apaf1 inhib -3 and PREPL inh 9.
NC(=O)CCCc1nc(-c2ccccc2)no1 was read as EBNA-1 inhibitor -9, ZTA DNA inh -7, UBC13 inh 3, Apaf1 inhib 3 and PREPL inh 1.
For CC(SCc1ccccc1)C(=O)Nc1ccc2c(c1)OCO2 (stereo not given) the results were EBNA-1 inhibitor 0, ZTA DNA inh -16, UBC13 inh 2, Apaf1 inhib 11 and PREPL inh 6.
Screening Cc1ccc(CNC(=O)CN(C(=O)C2(C)CC(=O)N=C3C=CC=CN32)c2cc(C)ccc2C)cc1 (stereo not given) returned EBNA-1 inhibitor 3, ZTA DNA inh -10, UBC13 inh 13, Apaf1 inhib -1 and PREPL inh 13.
`CCC(CO)Oc1cc(NCc2ccccc2Cl)c2ncn(C(C)C)c2c1` (stereo not given) gave ZTA DNA inh -5, UBC13 inh 4, Apaf1 inhib 24, PREPL inh 60* and PREPL confirm 30.
O=C(C[C@H]1C/C=C\CC[C@@H](Cc2ccc(F)cc2)C(=O)OC[C@H]2CCCN2C1=O)N[C@@H](CO)Cc1ccccc1 was read as UBC13 inh 4, Apaf1 inhib 22, PREPL inh 53* and PREPL confirm 54*.

Compound activity: PubChem BioAssay, several laboratories
